Assay results taken from the M2OR odorant receptor database.

What was measured:
Details in all cases: stereoisomer not certain
[1] = molecular target: T1, UniProt Q7TR71
T1 sequence (whole entry): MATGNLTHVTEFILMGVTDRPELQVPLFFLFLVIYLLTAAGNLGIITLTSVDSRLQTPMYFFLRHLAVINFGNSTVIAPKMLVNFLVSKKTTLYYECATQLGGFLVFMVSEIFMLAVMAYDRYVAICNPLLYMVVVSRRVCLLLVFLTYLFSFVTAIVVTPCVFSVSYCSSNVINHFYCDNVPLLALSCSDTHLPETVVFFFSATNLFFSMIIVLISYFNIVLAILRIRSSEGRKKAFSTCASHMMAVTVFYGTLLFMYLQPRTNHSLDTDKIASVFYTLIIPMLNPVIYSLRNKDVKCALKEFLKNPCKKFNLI
Procedure, shortened: (§1)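 Whether a receptor–molecule pair is responsive (active) rests on the original authors' judgment that its measured signal was statistically different from baseline. Pairs without that judgment are non-responsive (inactive). Sources used varied assay methods, commonly transient luciferase assays in mammalian cell lines.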

[2] = molecular target: T2, UniProt Q7TR79
T2 sequence (whole entry): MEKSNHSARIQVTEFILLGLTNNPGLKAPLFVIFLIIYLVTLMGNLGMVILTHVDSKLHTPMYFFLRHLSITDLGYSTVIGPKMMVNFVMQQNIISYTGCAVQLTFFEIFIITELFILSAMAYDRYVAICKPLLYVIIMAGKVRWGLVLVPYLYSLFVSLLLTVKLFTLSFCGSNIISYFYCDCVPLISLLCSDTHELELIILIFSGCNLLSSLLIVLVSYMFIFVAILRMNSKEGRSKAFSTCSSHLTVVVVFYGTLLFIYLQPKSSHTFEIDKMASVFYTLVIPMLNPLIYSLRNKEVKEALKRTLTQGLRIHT
Procedure, shortened: as §1

[3] = molecular target: T3, UniProt Q7TRA3
T3 sequence (whole entry): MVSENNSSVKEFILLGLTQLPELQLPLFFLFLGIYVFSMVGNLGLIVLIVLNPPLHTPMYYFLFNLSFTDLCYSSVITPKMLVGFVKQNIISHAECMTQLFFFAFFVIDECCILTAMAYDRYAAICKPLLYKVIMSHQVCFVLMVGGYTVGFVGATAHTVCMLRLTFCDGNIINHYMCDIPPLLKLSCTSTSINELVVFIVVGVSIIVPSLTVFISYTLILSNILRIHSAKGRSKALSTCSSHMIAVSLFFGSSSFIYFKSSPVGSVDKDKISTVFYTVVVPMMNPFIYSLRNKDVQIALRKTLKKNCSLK
Procedure, shortened: as §1

[4] = molecular target: T4, UniProt Q7TRE4
T4 sequence (whole entry): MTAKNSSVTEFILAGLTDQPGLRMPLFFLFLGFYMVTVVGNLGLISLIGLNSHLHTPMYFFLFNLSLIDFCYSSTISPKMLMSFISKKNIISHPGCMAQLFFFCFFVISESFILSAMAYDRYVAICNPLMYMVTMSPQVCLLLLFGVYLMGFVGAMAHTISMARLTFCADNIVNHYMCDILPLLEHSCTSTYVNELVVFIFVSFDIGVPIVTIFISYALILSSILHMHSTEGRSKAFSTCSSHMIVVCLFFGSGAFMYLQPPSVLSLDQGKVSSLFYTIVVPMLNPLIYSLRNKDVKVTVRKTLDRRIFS
Procedure, shortened: as §1

[5] = molecular target: T5, UniProt Q7TRW1
T5 sequence (whole entry): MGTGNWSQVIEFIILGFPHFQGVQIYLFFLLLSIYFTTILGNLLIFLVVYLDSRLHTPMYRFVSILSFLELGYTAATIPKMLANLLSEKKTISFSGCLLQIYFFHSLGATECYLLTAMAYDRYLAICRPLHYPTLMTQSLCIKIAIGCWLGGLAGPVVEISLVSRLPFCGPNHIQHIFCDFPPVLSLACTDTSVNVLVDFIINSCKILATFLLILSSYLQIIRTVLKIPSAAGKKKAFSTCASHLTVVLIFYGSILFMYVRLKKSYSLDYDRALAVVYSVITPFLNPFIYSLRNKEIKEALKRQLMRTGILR
Procedure, shortened: as §1

[6] = molecular target: T6, UniProt Q7TRX0
T6 sequence (whole entry): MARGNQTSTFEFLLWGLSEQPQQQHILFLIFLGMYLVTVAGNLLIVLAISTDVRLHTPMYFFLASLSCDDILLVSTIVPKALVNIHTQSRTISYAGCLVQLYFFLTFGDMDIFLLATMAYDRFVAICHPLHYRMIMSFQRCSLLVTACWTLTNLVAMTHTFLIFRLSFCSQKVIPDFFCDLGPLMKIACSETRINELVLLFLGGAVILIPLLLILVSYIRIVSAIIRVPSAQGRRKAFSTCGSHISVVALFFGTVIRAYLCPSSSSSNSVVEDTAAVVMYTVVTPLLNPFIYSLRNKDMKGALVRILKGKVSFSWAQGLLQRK
Procedure, shortened: as §1

[7] = molecular target: T7, UniProt Q8VEU7
T7 sequence (whole entry): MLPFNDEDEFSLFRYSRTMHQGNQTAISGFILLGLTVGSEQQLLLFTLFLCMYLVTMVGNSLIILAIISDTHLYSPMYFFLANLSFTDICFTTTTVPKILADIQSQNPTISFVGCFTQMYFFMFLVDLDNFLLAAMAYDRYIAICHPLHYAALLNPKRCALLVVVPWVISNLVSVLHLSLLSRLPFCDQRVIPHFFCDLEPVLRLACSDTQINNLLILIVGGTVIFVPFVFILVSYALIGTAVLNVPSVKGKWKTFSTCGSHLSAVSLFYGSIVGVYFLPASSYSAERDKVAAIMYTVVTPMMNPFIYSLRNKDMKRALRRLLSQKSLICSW
Procedure, shortened: as §1

[8] = molecular target: T8, UniProt Q8VF05
T8 sequence (whole entry): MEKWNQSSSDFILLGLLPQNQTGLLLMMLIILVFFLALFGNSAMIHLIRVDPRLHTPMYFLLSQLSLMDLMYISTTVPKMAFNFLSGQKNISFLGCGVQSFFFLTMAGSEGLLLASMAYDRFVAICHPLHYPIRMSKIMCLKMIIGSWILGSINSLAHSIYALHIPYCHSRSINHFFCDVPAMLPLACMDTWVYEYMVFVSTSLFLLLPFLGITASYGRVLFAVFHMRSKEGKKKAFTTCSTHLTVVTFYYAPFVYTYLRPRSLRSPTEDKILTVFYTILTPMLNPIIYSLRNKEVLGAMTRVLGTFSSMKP
Procedure, shortened: as §1

[9] = molecular target: T9, UniProt Q7TRM0
T9 sequence (whole entry): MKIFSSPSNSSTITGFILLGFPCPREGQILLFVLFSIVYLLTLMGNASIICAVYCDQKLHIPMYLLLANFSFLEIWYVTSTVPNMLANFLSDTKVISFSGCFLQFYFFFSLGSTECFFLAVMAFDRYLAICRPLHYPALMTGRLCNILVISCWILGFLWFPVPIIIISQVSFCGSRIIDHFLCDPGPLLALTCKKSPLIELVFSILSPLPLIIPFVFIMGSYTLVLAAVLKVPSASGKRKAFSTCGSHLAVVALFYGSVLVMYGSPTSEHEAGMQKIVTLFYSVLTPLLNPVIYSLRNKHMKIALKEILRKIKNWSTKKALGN
Procedure, shortened: as §1

[10] = molecular target: T10, UniProt Q7TRN9
T10 sequence (whole entry): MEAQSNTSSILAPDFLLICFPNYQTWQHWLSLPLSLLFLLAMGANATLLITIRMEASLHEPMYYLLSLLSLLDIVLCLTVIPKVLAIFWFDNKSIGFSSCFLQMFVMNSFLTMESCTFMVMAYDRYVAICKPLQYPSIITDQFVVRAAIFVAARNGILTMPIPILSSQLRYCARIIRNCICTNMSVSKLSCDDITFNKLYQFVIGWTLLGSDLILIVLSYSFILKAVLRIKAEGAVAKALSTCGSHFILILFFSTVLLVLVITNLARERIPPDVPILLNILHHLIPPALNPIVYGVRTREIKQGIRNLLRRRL
Procedure, shortened: as §1

[11] = molecular target: T11, UniProt Q7TRR8
T11 sequence (whole entry): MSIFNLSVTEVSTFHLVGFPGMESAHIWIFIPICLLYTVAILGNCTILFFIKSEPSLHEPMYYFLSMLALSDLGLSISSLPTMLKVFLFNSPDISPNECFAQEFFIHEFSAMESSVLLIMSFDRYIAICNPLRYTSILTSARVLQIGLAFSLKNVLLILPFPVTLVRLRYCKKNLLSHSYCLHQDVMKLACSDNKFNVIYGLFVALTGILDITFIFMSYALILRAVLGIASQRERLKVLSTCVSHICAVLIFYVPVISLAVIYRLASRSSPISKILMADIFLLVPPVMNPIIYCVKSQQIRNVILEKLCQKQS
Procedure, shortened: as §1

Measured: odorant receptor agonist call;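 further: active if original authors judged signal statistically different from baseline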

c1ccccc1
active: [8]
inactive: [1] | [2] | [3] | [4] | [5] | [6] | [7]

O=C1Cc2ccccc2O1
inactive: [1] | [2] | [3] | [4] | [5] | [6] | [7] | [8]

CC12CCC(CC1=O)C2(C)C (centres undefined)
inactive: [2] | [3] | [4] | [5] | [6] | [8]
active: [1] | [7]

CCCCCCCCO
inactive: [1] | [2] | [3] | [4] | [9] | [11] | [5] | [6] | [7] | [8]
active: [10]

CC(=O)Oc1ccccc1
inactive: [1] | [2] | [3] | [4] | [5] | [6] | [7] | [8]

CCCCCCCCCO
active: [10]
inactive: [1] | [2] | [3] | [4] | [9] | [11] | [5] | [6] | [7] | [8]

CCCCC(C)=O
active: [8]
inactive: [1] | [2] | [3] | [4] | [5] | [6] | [7]

CCCC(=O)C(C)=O
inactive: [1] | [2] | [3] | [4] | [5] | [6] | [7]
active: [8]

CC(=O)OCc1ccccc1
inactive: [1] | [2] | [3] | [4] | [5] | [6] | [7]
active: [8]

CC(=O)OCC=C(C)C
inactive: [1] | [2] | [3] | [4] | [5] | [6] | [7]
active: [8]

COc1cc(C(=O)O)ccc1O
inactive: [1] | [2] | [3] | [4] | [5] | [6] | [7] | [8]
